Most compounds without a hit are left out; they make up all but 4.1% or so of the library.
hERG rescue – hERG (human) protection from proarrhythmic block; 310,000 compounds, 0.51% hits; Q12809; CHO-hERG, FluxOR thallium flux, dofetilide IC70 present; activation (rescue from dofetilide block), less the hit threshold, % at 10 µM;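 active means activation above the mean of controls blocked by dofetilide plus 5 SD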;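 further: thallium influx through hERG after potassium depolarization seen as dye fluorescence rise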
KCNQ1 block – blocks the human KCNQ1 potassium channel | P51787 | CHO-K1 KCNQ1, FluxOR thallium flux fluorescence; stronger effect = higher value | B-score at 10 µM | 310,000 compounds, 1.3% hits;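 active means compounds whose thallium flux B-score, printed positive for inhibition, exceeds three library SD while starting fluorescence stays within three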;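 further: channel opened by potassium depolarization with thallium stimulus after 20 min compound exposure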
KCC2 mod – modulators of human KCC2 chloride dependent transport; Q9H2X9; KCC2 cells, thallium flux FluoZin-2 fluorescence; B-score of Tl+ flux slope (higher = more flux/activation; lower = inhibition) at 10 µM; 190,000 compounds, 2.2% hits;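 active means thallium flux slope and its plate-corrected score both differing from the plate sample mean at a set confidence after two filtering rounds, in either direction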;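 further: slope of fluorescence scaled to starting intensity during 10 to 20 s after thallium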
KCNQ1 pot – potentiates or activates the human KCNQ1 potassium channel; B-score at 10 µM; 310,000 compounds, 0.35% hits; CHO-K1 KCNQ1, thallium flux FluxOR fluorescence; stronger effect = higher value; P51787; AID 2648;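 active means fluorescence ratio B-score, a plate-corrected score, at least three library SD, with initial intensity B-score within 5 SD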
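Assay system: CHO-K1 cells stably expressing KCNQ1; Medium: assay buffer with matched DMSO; Also added: K+/Tl+ depolarizing stimulus; Dosing: single dose; Timing: dye 90 min, compound 20 min, room temperature; Measured by: kinetic FluxOR thallium fluorescence, 10-s 1-Hz baseline, 110-s post-stimulus read; Read-out: peak-minus-minimum fluorescence over initial fluorescence, negative-control normalized, B-scored.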
KCNK9 inh – human KCNK9 channel inhibition. B-score at 10 µM. 310,000 compounds, 1.2% hits. AID 488922. HEK293 KCNK9, FluxOR thallium flux fluorescence; stronger effect = lower value;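 active means ratio B-score over 3 SD below the library mean, with starting fluorescence within 5 SD of its mean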;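 further: negative B-score means less thallium flux so channel inhibition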
Target sequence (Q9NPC2 whole entry, looked up): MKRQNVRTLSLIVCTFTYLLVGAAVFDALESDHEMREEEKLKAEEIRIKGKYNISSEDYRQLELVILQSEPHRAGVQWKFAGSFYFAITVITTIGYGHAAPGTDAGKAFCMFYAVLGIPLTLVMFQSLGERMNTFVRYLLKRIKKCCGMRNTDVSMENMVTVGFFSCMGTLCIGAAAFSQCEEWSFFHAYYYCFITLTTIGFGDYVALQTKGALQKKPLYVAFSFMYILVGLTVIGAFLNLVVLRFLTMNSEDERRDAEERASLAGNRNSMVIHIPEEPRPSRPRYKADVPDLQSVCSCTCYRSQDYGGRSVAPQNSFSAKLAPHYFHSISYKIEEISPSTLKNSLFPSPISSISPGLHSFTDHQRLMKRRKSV
KCNK3 inh – human KCNK3 channel inhibition, primary screen | B-score at 10 µM | 340,000 compounds, 0.84% hits | AID 602410 | CHO-KCNK3 thallium flux, FluxOR fluorescence; stronger effect = lower value;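 active means B-score under library mean minus 4 SD, starting fluorescence ratio at most library mean plus 5 SD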;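 further: more negative B-score means stronger inhibition of thallium flux through KCNK3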
KCNK9 inh conf – confirmation of human KCNK9 potassium channel inhibitors; shares compounds with KCNK9 inh; inhibition, % at 10 µM; AID 492992; HEK293 KCNK9 cells, FluxOR thallium flux fluorescence; 4,900 compounds, 43% hits;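 active means thallium signal inhibited by more than 5 SD of the compound-free buffer control wells, on both duplicate plates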;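 further: 0% = assay buffer control wells without compound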
Kir21 sel – selectivity of KCNK9 modulators against mouse Kir2.1; shares compounds with KCNK9 inh; Kir2.1 cells, FluxOR thallium flux fluorescence; inhibition, % at 10 µM; 4,900 compounds, 4% hits;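 active means thallium signal drop more than 5 SD beyond the mean of the no-compound control wells, seen in both duplicate plates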;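 further: signal is fluorescence rise after thallium addition divided by baseline fluorescence; plate controls were assay buffer only for no effect and full block by chlorpromazine control for full effect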
HEK293 Tl ctr – non-induced cell nonspecific activity of KCNK9 modulators | shares compounds with KCNK9 inh | non-induced KCNK9-HEK293, FluxOR thallium flux | inhibition, % at 10 µM | 4,900 compounds, 40% hits | AID 492997;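 active means thallium signal drop beyond 5 SD of the untreated control mean, on both duplicate plates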;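 further: plate controls were buffer only IC0 wells for no effect and SID17386958 at its maximal inhibitory level for full effect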
Starred values were filed as active, the others as inactive; i = inactive; nt = not tested or not shown.

SMILES | hERG rescue | KCNQ1 block | KCC2 mod | KCNQ1 pot | KCNK9 inh | KCNK3 inh | KCNK9 inh conf | Kir21 sel | HEK293 Tl ctr
COC(=O)CCCC(=O)N1CCCC(C(=O)c2ccc(OC)cc2C)C1 (stereo not drawn) | 0 | i | 0.54 | i | i | i | i | i | i
CCOC(=O)Sc1nc2ncncc2[nH]1 | nt | nt | nt | nt | nt | i | nt | nt | nt
Cc1cc2ccccn2c1C(=O)c1ccccc1F | -7 | i | nt | i | -12* | i | i | i | i
COC(=O)C1=C(N)Oc2cc(C)n(C)c(=O)c2C1c1ccc(Cl)c(Cl)c1 (stereo not drawn) | -8 | i | -0.01 | i | i | i | nt | nt | nt
CNC(=O)c1cc(NC(=O)N(CCC#N)CCN(C(=O)NC(Cc2ccccc2)C(=O)NC(CC(C)C)C(=O)NC)c2ccccc2)ccc1OC (stereo not drawn) | nt | nt | nt | nt | nt | i | nt | nt | nt
Cc1ccc(O)c(CNc2cccc3cccnc23)c1 | -17 | i | -1.1 | i | -9.7* | i | 60%* | i | 36%*
N#C/C(=C/c1ccc(N2CCCCCC2)o1)c1cccc(F)c1 | -26 | 9* | -0.59 | i | -15* | -13* | 74%* | i | 71%*
Clc1cccc(CSc2ncn(-c3ccccc3)n2)c1 | -18 | i | -0.00097 | i | i | i | nt | nt | nt
Cc1nn(Cc2ccccc2)c(C)c1C(=O)OCC(=O)c1cc(C)n(CC(F)(F)F)c1C | -10 | i | -0.43 | i | i | i | i | i | i
Cc1noc(C)c1COc1ccc(C(=O)OCC(=O)NC23CC4CC(CC(C4)C2)C3)cc1 | -10 | i | nt | i | i | i | nt | nt | nt
CNC(=O)C12CC3CC(C1)CC(c1ccc(C)cc1)(C3)C2 | -6 | i | nt | i | i | i | nt | nt | nt
O=C(c1ccc(F)cc1)C(C(=O)N1CCCCC1)n1ccccc1=O (stereo not drawn) | -17 | i | -0.32 | i | i | i | nt | nt | nt
Cc1ccc(SCCNC(=O)c2ccc(C)c([N+](=O)[O-])c2)cc1 | -15 | i | nt | i | i | i | nt | nt | nt
C/C(=N/NC(=O)c1ccncc1)C1=C(O)CC(C)(C)CC1=O | -15 | i | 0.0081 | i | i | i | nt | nt | nt
Cc1ccc(S(=O)(=O)NC2CCCCC2)c(C)c1NS(C)(=O)=O | -10 | i | -0.57 | i | i | i | nt | nt | nt
COC(=O)C1CCN(C(=O)/C=C/c2ccccc2)CC1 | -8 | i | -0.023 | i | i | i | nt | nt | nt
Cc1cc(-c2ccccc2)c2c3c(c(-c4ccccc4)n2n1)c(=O)n(C)c(=O)n3C | -6 | i | nt | i | -8.8* | i | i | i | 36%*
CC(C)C[C@H](NC(=O)c1nc[nH]c1C(=O)NCc1ccc(CNC(=O)OC(C)(C)C)cc1)C(=O)OC(C)(C)C | -7 | i | nt | i | -8.8* | i | 32%* | i | 29%*
CCCN(C(=O)CSc1cc(-c2ccccc2)c2ccc(OC)cc2n1)C1CCS(=O)(=O)C1 (stereo not drawn) | -5 | i | -0.068 | i | -8.4* | i | 48%* | i | 28%*
O=C(NNC(=O)c1ccccc1Br)c1ccccc1Cl | -6 | i | 0.45 | i | i | i | nt | nt | nt
CCCOc1ccc(Cc2c(Cl)nc(SC)nc2OC)cc1 | -5 | i | -0.9 | i | i | i | i | i | i
O=C(OCC(=O)N1CCN(c2ccccc2)CC1)c1ccc(O)cc1O | -8 | i | nt | i | i | i | nt | nt | nt
Cc1ccc(S(=O)(=O)N2[C@@H](c3ccccc3F)C(C(=O)O)=CC[C@H]2c2cccc(Cl)c2)cc1 | nt | nt | nt | nt | nt | i | nt | nt | nt
N#Cc1nc(-c2ccco2)oc1N1CCOCC1 | -9 | i | nt | i | i | i | nt | nt | nt
C/C(=N/Nc1ccccc1[N+](=O)[O-])c1ccc([N+](=O)[O-])cc1 | -8 | i | nt | i | i | i | nt | nt | nt
SMILES | hERG rescue | KCNQ1 block | KCC2 mod | KCNQ1 pot | KCNK9 inh | KCNK3 inh | KCNK9 inh conf | Kir21 sel | HEK293 Tl ctr
Oc1ccc2ccccc2c1CN1CCN(C/C=C/c2ccccc2)CC1 | -9 | i | nt | i | i | i | i | i | i
COc1ccc(CNC(=O)CCSCc2cccc(F)c2)cc1 | -4 | i | nt | i | i | i | nt | nt | nt
Cc1ccc(SC[C@H](C)CN2CC[C@H](C)CCC2=O)cc1 | -8 | i | nt | i | i | i | i | i | i
CCOc1ccc(N2CC(C(=O)Nc3ccc4c(c3)OCCO4)CC2=O)cc1 (stereo not drawn) | -15 | i | nt | i | i | i | nt | nt | nt
O=C(NCCNCCO)C1(C(F)(F)F)C/C(=C\Cc2ccccc2)CCCO1 (stereo not drawn) | -8 | i | nt | i | i | i | nt | nt | nt
Cc1ccc(SCc2cc(=O)[nH]c(Nc3nc(C)c4ccccc4n3)n2)cc1 | -6 | i | -2.5 | i | i | i | i | i | i
Cc1noc(C)c1S(=O)(=O)N(C)C[C@H]1Oc2ccc(NC(=O)Cc3ccccc3)cc2C(=O)N([C@H](C)CO)C[C@@H]1C | nt | nt | nt | nt | nt | i | nt | nt | nt
Cc1cccc(N2CCN(C(=O)Cc3ccc(Br)cc3)CC2)c1C | -17 | i | -0.64 | i | i | i | i | i | 26%*
CCNC1=C(Cl)C(=O)c2ccccc2C1=O | -4 | i | -2.5 | i | i | i | nt | nt | nt
COC(=O)C1CN(C(=O)COc2cc(C)c(Cl)c(C)c2)c2ccccc2O1 (stereo not drawn) | -1 | i | nt | i | -9.9* | i | i | i | 34%*
CCOC(=O)CN1C(=O)C(Sc2n[nH]c(-c3ccc(O)cc3)n2)CCc2ccccc21 (stereo not drawn) | -20 | i | -0.5 | i | -9.4* | i | 36%* | i | i
COc1ccc(C(=O)C2CCCN(Cc3cccn3-c3nccs3)C2)cc1F (stereo not drawn) | -21 | i | -0.36 | i | i | i | i | i | i
O=C(NN=C1CCCC1)c1ccc(O)cc1 | -2 | i | nt | i | i | i | nt | nt | nt
Cc1cc(C(=O)N(C)Cc2c(F)cccc2Cl)c2ccccc2n1 | -10 | i | nt | i | i | i | nt | nt | nt
